Molecules are shown by their SMILES. pIC50, pKd: −log10 of the molar value.

What all share (format): ADME
In data set [1] the target is T1, Cytochrome P450 3A4 (Homo sapiens, UniProt P08684). The data set is described as follows: Binding affinity to C-terminal four-histidine tagged human CYP3A4delta3 to 24 residues expressed in Escherichia coli assessed as spectral dissociation constant by spectrophotometric method. A digest of the protocol:
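Equilibrium titration of CYP3A4 in 50 mM phosphate pH 7.4 with 20% glycerol and 1 mM DTT. Ligand added in small aliquots from DMSO stock, final DMSO <2%. Absorbance spectra recorded. Ks obtained from one- or two-site saturation fit of absorbance change versus ligand concentration.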

Data set [2] has as its target T1, Cytochrome P450 3A4. The data set is described as follows: Binding affinity to C-terminal four-histidine tagged human CYP3A4delta3 to 24 residues expressed in Escherichia coli assessed as change in melting temperature at 10 uM by spectrophotometric method.
Data set [3] deals with T1, Cytochrome P450 3A4. As to the kind of experiment: Inhibition of C-terminal four-histidine tagged human CYP3A4delta3 to 24 residues expressed in Escherichia coli assessed as 7-benzyloxy-4-(trifluoromethyl)coumarin O-debenzylation pretreated 2 mins followed by NADPH addition by fluorometric method in presence of rat cytochrome P450 reductase. The gist of the method: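 Reconstituted system at room temperature in 100 mM phosphate pH 7.4 with catalase and superoxide dismutase (2 units/mL each). 1 μM CYP3A4 and 1 μM rat CPR preincubated 1 h at room temperature, then diluted 20-fold in assay buffer just before measurement. BFC (50 μM) and varying compound concentrations added 2 min before starting with 100 μM NADPH. O-debenzylation read fluorometrically; IC50 = half-maximal inactivation.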

Data set [4] deals with T1, Cytochrome P450 3A4. As to the kind of experiment: Binding affinity to C-terminal four-histidine tagged human CYP3A4delta3 to 24 residues expressed in Escherichia coli assessed as rate constant for first phase. The gist of the method: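 Stopped-flow mixing of 2 μM CYP3A4 with varied ligand concentrations, room temperature, 50 mM phosphate pH 7.4. Absorbance followed at 409–411 or 427–428 nm depending on ligand. Fast-phase rate constant taken at saturating ligand concentration.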

T1 sequence (P08684 whole entry, the tested form may be a part): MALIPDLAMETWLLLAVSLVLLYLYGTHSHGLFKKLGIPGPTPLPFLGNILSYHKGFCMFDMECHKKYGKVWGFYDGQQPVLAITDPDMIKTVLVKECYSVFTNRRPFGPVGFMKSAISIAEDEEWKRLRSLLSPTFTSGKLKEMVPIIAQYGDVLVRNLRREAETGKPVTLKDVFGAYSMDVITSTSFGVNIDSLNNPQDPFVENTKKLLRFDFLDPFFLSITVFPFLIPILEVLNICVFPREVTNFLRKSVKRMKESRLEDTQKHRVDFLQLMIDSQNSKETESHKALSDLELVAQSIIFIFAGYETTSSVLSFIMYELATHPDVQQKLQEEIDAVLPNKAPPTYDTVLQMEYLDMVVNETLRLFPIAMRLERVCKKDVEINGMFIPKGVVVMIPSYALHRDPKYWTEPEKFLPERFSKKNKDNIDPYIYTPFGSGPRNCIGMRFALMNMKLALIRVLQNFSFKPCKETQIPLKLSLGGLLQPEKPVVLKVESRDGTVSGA

By pKd is commonly meant the negative decadic logarithm of the Kd, by convention in mol/L. As usually defined, the pIC50 is the IC50 on a negative log10 scale, so that one unit is a factor of ten. For the compound `NCCc1cccnc1`, the pKd at Cytochrome P450 3A4 [1] was 2.60. Moreover, the deltaTm at Cytochrome P450 3A4 [2] is -0.1 °C. The pIC50 at Cytochrome P450 3A4 [3] was 2.30. Moreover, the K at Cytochrome P450 3A4 [4] stood at 0.6 s⁻¹.
As for `CC(C)(C)OC(=O)NCCCCCC(=O)NCc1cccnc1`, the deltaTm on Cytochrome P450 3A4 [2] was -0.2 °C. Moreover, the negative-log IC50 (pIC50) at Cytochrome P450 3A4 [3] is 4.12. Also, on Cytochrome P450 3A4 [4], the K stood at 20 s⁻¹.
Regarding `CC(C)(C)OC(=O)N[C@H](CSCCC(=O)NCc1cccnc1)CC1CCCCC1`, the pKd on Cytochrome P450 3A4 [1] was 5.00. Besides, at Cytochrome P450 3A4 [2], the deltaTm was -2 °C. In addition, on Cytochrome P450 3A4 [3], the negative-log IC50 (pIC50) is 4.52. Besides, the K at Cytochrome P450 3A4 [4] came to 4 s⁻¹.
In the same order, the values of `CC(C)(C)OC(=O)N[C@H](CSCCC(=O)NCc1cccnc1)Cc1ccccc1` are 6.05, -1 °C, 6.28 and 1.7 s⁻¹.
The like results for `NCCCCCC(=O)NCc1cccnc1` were, in that order, 5.00, -0.2 °C, 3.00 and 0.8 s⁻¹.
In the same order, the values of `CC(C)(C)OC(=O)N[C@H](CSCCC(=O)NCc1cccnc1)Cc1c[nH]c2ccccc12` are 6.30, 0.2 °C, 6.68 and 8 s⁻¹.
For `c1ccncc1` [PYRIDINE], the deltaTm at Cytochrome P450 3A4 [2] was determined as 0 °C. For the same compound, the K on Cytochrome P450 3A4 [4] turned out to be 0.5 s⁻¹.

Source of the values: ChEMBL document CHEMBL3813601, “Structure-Based Inhibitor Design for Evaluation of a CYP3A4 Pharmacophore Model” (J Med Chem, 2016).
